Results: ChEMBL document CHEMBL1144010, “Synthesis and in vitro opioid receptor functional antagonism of analogues of the selective kappa opioid receptor antagonist (3R)-7-hydroxy-N-((1S)-1-{[(3R,4R)-4-(3-hydroxyphenyl)-3,4-dimethyl-1-piperidinyl]methyl}-2-methylpropyl)-1,2,3,4-tetrahydro-3-isoquinolinecarboxamide (JDTic)” (J Med Chem, 2008)

What was measured:
[1] = molecular target: Mu-type opioid receptor (Homo sapiens) (UniProt P35372); assay: Antagonist activity at human cloned mu opioid receptor expressed in CHO cells assessed as inhibition of DAMGO-stimulated [35S]GTPgammaS binding; format: functional, cell-based
Procedure, shortened: (§1)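 Agonist concentration-response curves for stimulated [35S]GTPγS binding are run with and without a single concentration of test compound. Ke = [L]/(DR−1), where DR is the ratio of agonist EC50 with and without compound.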

[2] = molecular target: Delta-type opioid receptor (Homo sapiens) (UniProt P41143); assay: Antagonist activity at human cloned delta opioid receptor expressed in CHO cells assessed as inhibition of DPDPE-stimulated [35S]GTP-gamma-S binding; format: functional, cell-based; procedure, shortened: as §1
[3] = molecular target: Kappa-type opioid receptor (Homo sapiens) (UniProt P41145); assay: Antagonist activity at human cloned kappa opioid receptor expressed in CHO cells assessed as inhibition of U69593-stimulated [35S]GTP-gamma-S binding; format: functional, cell-based; procedure, shortened: as §1
CHO [4] = assay: Selectivity for human cloned kappa opioid receptor over human cloned mu opioid receptor expressed in CHO cells; format: cell-based
CHO [5] = assay: Selectivity for human cloned kappa opioid receptor over human cloned delta opioid receptor expressed in CHO cells; format: cell-based

Delta-type opioid receptor (Homo sapiens), sequence (P41143 whole entry): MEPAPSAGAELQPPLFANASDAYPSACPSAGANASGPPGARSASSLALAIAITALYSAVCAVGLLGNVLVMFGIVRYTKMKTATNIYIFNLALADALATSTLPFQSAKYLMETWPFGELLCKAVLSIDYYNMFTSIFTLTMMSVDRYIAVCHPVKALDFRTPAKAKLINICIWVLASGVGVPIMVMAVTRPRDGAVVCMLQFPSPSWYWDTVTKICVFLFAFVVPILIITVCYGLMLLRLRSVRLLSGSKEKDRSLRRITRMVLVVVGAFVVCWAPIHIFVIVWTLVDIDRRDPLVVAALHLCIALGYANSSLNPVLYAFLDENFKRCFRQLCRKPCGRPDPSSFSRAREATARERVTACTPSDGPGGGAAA
Kappa-type opioid receptor (Homo sapiens), sequence (P41145 whole entry): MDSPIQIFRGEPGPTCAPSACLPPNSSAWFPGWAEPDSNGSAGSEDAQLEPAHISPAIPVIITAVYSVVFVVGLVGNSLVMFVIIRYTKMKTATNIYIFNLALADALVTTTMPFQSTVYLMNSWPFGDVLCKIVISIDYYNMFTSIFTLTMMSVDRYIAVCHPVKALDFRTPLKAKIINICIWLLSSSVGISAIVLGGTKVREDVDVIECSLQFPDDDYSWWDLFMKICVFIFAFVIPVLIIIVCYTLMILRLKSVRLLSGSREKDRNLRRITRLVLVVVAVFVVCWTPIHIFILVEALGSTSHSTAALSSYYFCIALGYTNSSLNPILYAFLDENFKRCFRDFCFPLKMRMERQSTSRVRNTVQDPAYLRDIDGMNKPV
Mu-type opioid receptor (Homo sapiens), sequence (P35372 whole entry): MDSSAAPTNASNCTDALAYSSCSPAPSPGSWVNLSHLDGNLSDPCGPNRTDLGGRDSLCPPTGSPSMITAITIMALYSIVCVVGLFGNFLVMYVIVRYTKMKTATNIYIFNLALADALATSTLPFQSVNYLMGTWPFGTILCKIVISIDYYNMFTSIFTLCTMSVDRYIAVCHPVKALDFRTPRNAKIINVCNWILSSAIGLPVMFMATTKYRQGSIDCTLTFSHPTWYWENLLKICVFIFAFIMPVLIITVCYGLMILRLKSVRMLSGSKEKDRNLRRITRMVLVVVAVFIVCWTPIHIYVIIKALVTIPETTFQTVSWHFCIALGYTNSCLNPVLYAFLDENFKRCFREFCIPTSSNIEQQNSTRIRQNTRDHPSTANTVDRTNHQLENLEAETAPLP

SMILES: COc1ccc2c(c1)CN(CC(=O)N[C@H](CN1CC[C@@](C)(c3cccc(O)c3)[C@@H](C)C1)C(C)C)CC2
- Ke [1]: 17.7 nM
- Ke [2]: 51.7 nM
- Ke [3]: 16.8 nM
- Ratio Ke (CHO [4]): 1
- Ratio Ke (CHO [5]): 3

SMILES: CC(C)[C@@H](CN1CC[C@@](C)(c2cccc(O)c2)[C@@H](C)C1)NC(=O)c1cnc2cc(O)ccc2c1
- Ke [1]: 48 nM
- Ke [2]: 229 nM
- Ke [3]: 9.3 nM
- Ratio Ke (CHO [4]): 5.2
- Ratio Ke (CHO [5]): 25

SMILES: CC(C)[C@@H](CN1CC[C@@](C)(c2cccc(O)c2)[C@@H](C)C1)NC(=O)CN1CCc2cc(O)ccc2C1
- Ke [1]: 21.4 nM
- Ke [2]: 408 nM
- Ke [3]: 3.9 nM
- Ratio Ke (CHO [4]): 5.5
- Ratio Ke (CHO [5]): 105

SMILES: COc1ccc2c(c1)CN[C@@H](C(=O)N[C@H](CN1CC[C@@](C)(c3cccc(O)c3)[C@@H](C)C1)C(C)C)C2
- Ke [1]: 51.4 nM
- Ke [2]: 118 nM
- Ke [3]: 0.06 nM
- Ratio Ke (CHO [4]): 857
- Ratio Ke (CHO [5]): 1980

SMILES: COc1ccc2cc(C(=O)N[C@H](CN3CC[C@@](C)(c4cccc(O)c4)[C@@H](C)C3)C(C)C)cnc2c1
- Ke [1]: 19.5 nM
- Ke [2]: 158 nM
- Ke [3]: 11.4 nM
- Ratio Ke (CHO [4]): 1.7
- Ratio Ke (CHO [5]): 14

SMILES: CC(C)[C@@H](CN1CC[C@@](C)(c2cccc(O)c2)[C@@H](C)C1)NC(=O)[C@H]1Cc2ccccc2CN1
- Ke [3]: 56 nM

SMILES: CC(C)[C@@H](CN1CC[C@@](C)(c2cccc(O)c2)[C@@H](C)C1)NC(=O)c1cc2ccc(O)cc2[nH]1
- Ke [1]: 23.8 nM
- Ke [2]: 97 nM
- Ke [3]: 34.1 nM
- Ratio Ke (CHO [4]): 0.7
- Ratio Ke (CHO [5]): 3

SMILES: COc1ccc2nc(C(=O)N[C@H](CN3CC[C@@](C)(c4cccc(O)c4)[C@@H](C)C3)C(C)C)[nH]c2c1
- Ke [1]: 8.5 nM
- Ke [2]: 102 nM
- Ke [3]: 28.4 nM
- Ratio Ke (CHO [4]): 0.3
- Ratio Ke (CHO [5]): 3.6

SMILES: CC(C)[C@@H](CN1CC[C@@](C)(c2cccc(O)c2)[C@@H](C)C1)NC(=O)[C@H]1Cc2ccc(N)cc2CN1
- Ke [1]: 12.6 nM
- Ke [2]: 373 nM
- Ke [3]: 0.2 nM
- Ratio Ke (CHO [4]): 63
- Ratio Ke (CHO [5]): 1860

SMILES: CC[C@H](C)[C@@H](CN1CC[C@@](C)(c2cccc(O)c2)[C@@H](C)C1)NC(=O)[C@H]1Cc2ccc(O)cc2CN1
- Ke [1]: 3 nM
- Ke [2]: 24 nM
- Ke [3]: 0.03 nM
- Ratio Ke (CHO [4]): 100
- Ratio Ke (CHO [5]): 800

SMILES: COc1ccc2cc(C(=O)N[C@H](CN3CC[C@@](C)(c4cccc(O)c4)[C@@H](C)C3)C(C)C)[nH]c2c1
- Ke [1]: 13.7 nM
- Ke [2]: 282 nM
- Ke [3]: 10.9 nM
- Ratio Ke (CHO [4]): 1.3
- Ratio Ke (CHO [5]): 26

SMILES: COc1ccc2c(c1)CCN(CC(=O)N[C@H](CN1CC[C@@](C)(c3cccc(O)c3)[C@@H](C)C1)C(C)C)C2
- Ke [1]: 11.4 nM
- Ke [2]: 76 nM
- Ke [3]: 26 nM
- Ratio Ke (CHO [4]): 0.4
- Ratio Ke (CHO [5]): 3

SMILES: CC(C)[C@@H](CN1CC[C@@](C)(c2cccc(O)c2)[C@@H](C)C1)NC(=O)c1nc2ccc(O)cc2[nH]1
- Ke [1]: 15.6 nM
- Ke [2]: 290 nM
- Ke [3]: 22.4 nM
- Ratio Ke (CHO [4]): 0.7
- Ratio Ke (CHO [5]): 13

SMILES: CC(C)[C@@H](CN1CC[C@@](C)(c2cccc(O)c2)[C@@H](C)C1)NC(=O)[C@H]1Cc2ccc(NS(C)(=O)=O)cc2CN1
- Ke [1]: 17.7 nM
- Ke [2]: 106 nM
- Ke [3]: 4 nM
- Ratio Ke (CHO [4]): 4.4
- Ratio Ke (CHO [5]): 27

SMILES: CC(=O)Nc1ccc2c(c1)CN[C@@H](C(=O)N[C@H](CN1CC[C@@](C)(c3cccc(O)c3)[C@@H](C)C1)C(C)C)C2
- Ke [1]: 11 nM
- Ke [2]: 555 nM
- Ke [3]: 1.4 nM
- Ratio Ke (CHO [4]): 7.9
- Ratio Ke (CHO [5]): 396

SMILES: CC(C)CCN(CCN1CC[C@@](C)(c2cccc(O)c2)[C@@H](C)C1)C(=O)[C@H]1Cc2ccc(O)cc2CN1
- Ke [1]: 0.5 nM
- Ke [2]: 9.3 nM
- Ke [3]: 1.2 nM
- Ratio Ke (CHO [4]): 0.4
- Ratio Ke (CHO [5]): 8

SMILES: CC(C)CN(CCN1CC[C@@](C)(c2cccc(O)c2)[C@@H](C)C1)C(=O)[C@H]1Cc2ccc(O)cc2CN1
- Ke [1]: 1 nM
- Ke [2]: 39 nM
- Ke [3]: 1.9 nM
- Ratio Ke (CHO [4]): 0.5
- Ratio Ke (CHO [5]): 21

SMILES: CC(C)[C@@H](CN1CC[C@@](C)(c2cccc(O)c2)[C@@H](C)C1)NC(=O)[C@H]1Cc2ccc(O)cc2CN1
- Ratio Ke (CHO [4]): 1250
- Ratio Ke (CHO [5]): 3800

SMILES: CC(C)[C@@H](CN1CC[C@@](C)(c2cccc(O)c2)[C@@H](C)C1)NC(=O)c1c[nH]c2cc(O)ccc12
- Ke [1]: 4.8 nM
- Ke [2]: 224 nM
- Ke [3]: 4.5 nM
- Ratio Ke (CHO [4]): 1.1
- Ratio Ke (CHO [5]): 50

SMILES: CC(C)[C@@H](CN1CC[C@@](C)(c2cccc(O)c2)[C@@H](C)C1)NC(=O)CN1CCc2ccc(O)cc2C1
- Ke [1]: 9.2 nM
- Ke [2]: 177 nM
- Ke [3]: 23.5 nM
- Ratio Ke (CHO [4]): 0.4
- Ratio Ke (CHO [5]): 7.5

SMILES: CC(C)[C@@H](CN1CC[C@@](C)(c2cccc(O)c2)[C@@H](C)C1)NC(=O)[C@H]1Cc2ccc([N+](=O)[O-])cc2CN1
- Ke [1]: 7.9 nM
- Ke [2]: 65 nM
- Ke [3]: 6.4 nM
- Ratio Ke (CHO [4]): 1.2
- Ratio Ke (CHO [5]): 10
